According to ChEMBL document CHEMBL5053495, “A Versatile Sub-Nanomolar Fluorescent Ligand Enables NanoBRET Binding Studies and Single-Molecule Microscopy at the Histamine H3 Receptor” (J Med Chem, 2021):

Assays:
[1] = biological target: T1, Histamine H3 receptor (Homo sapiens, UniProt Q9Y5N1); test: Binding affinity in Nluc-hH3R assessed in HEK293 cells by NanoBRET binding assay; format: cell-based
Procedure, shortened: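 Saturation NanoBRET binding of the fluorescent ligand at live HEK293 cells stably expressing NLuc-hH3R; acceptor/donor BRET ratio; pKd from saturation isotherm; three independent experiments, each in duplicate.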

[2] = biological target: T1, Histamine H3 receptor; test: Binding affinity in Nluc-hH3R assessed in HEK293T cells by NanoBRET binding assay; format: cell-based
[3] = biological target: T1, Histamine H3 receptor; test: Binding affinity in Nluc-hH3R assessed as dissociation time constant by NanoBRET binding assay
[4] = biological target: T1, Histamine H3 receptor; test: Binding affinity in Nluc-hH3R assessed as association rate constant by NanoBRET binding assay
[5] = organism: Homo sapiens; test: Selectivity ratio of Ki for human H4 receptor to Ki for human H3 receptor
[6] = biological target: Histamine H1 receptor (Homo sapiens, UniProt P35367); test: Displacement of [3H]mepyramine from human H1R receptor expressed in HEK293 cells by radioligand competition binding assay; format: cell-based
Chain of Histamine H1 receptor (P35367 whole entry): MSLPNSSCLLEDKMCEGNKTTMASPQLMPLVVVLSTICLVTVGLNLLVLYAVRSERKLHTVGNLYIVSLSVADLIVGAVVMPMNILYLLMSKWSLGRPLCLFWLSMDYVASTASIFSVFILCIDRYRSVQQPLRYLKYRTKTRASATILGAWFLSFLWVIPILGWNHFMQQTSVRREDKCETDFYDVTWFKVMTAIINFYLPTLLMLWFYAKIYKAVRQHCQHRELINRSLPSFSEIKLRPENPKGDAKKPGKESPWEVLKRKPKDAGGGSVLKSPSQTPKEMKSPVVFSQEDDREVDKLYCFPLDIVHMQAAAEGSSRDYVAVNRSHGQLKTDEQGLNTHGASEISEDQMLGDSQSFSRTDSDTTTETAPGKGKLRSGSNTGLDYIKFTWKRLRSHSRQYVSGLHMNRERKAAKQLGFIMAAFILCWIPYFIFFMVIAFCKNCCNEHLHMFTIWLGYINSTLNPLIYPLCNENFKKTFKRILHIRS

[7] = biological target: T1, Histamine H3 receptor; test: Binding affinity in human H3R assessed as association rate constant using confocal microscopy
[8] = biological target: T1, Histamine H3 receptor; test: Binding affinity in human H3R assessed as association time constant by confocal microscopy
[9] = biological target: T1, Histamine H3 receptor; test: Binding affinity in Nluc-hH3R assessed as association time constant receptor saturated after 15 mins by NanoBRET binding assay
[10] = biological target: T1, Histamine H3 receptor; test: Binding affinity in human H3 receptor expressed in HEK293 cells by confocal microscopy; format: cell-based
[11] = biological target: Histamine H4 receptor (Homo sapiens, UniProt Q9H3N8); test: Displacement of [3H]histamine from human H4R receptor expressed in HEK293 cells by radioligand competition binding assay; format: cell-based
Chain of Histamine H4 receptor (Q9H3N8 whole entry): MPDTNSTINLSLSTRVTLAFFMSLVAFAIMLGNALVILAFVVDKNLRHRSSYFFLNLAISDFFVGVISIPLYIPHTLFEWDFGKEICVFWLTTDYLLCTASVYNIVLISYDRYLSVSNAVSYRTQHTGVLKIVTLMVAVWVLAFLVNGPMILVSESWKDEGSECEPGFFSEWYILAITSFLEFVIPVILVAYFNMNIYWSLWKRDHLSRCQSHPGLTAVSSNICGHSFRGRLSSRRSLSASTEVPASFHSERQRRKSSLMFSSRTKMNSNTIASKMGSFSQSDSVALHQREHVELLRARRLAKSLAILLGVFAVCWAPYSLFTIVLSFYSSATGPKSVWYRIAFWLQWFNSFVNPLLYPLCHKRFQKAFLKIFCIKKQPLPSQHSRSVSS

[12] = biological target: T1, Histamine H3 receptor; test: Inhibition of human H3R expressed in HEK293-A cells assessed as inhibition of imetit-induced Gi2 activation by BRET assay; format: cell-based
[13] = biological target: Histamine H2 receptor (Homo sapiens, UniProt P25021); test: Displacement of [3H]UR-DE25 from human H2R receptor expressed in HEK293 cells by radioligand competition binding assay; format: cell-based
Chain of Histamine H2 receptor (P25021 whole entry): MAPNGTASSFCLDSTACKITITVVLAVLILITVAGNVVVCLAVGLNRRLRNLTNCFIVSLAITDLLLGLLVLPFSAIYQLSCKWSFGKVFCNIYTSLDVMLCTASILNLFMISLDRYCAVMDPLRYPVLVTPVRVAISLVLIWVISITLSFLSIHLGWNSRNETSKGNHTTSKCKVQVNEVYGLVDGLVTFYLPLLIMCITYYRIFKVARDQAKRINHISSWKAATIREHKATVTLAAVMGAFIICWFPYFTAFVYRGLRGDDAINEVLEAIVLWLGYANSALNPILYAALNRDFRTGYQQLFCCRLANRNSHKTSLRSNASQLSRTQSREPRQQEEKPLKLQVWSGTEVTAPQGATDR

[14] = organism: Homo sapiens; test: Selectivity ratio of Ki for human H2 receptor to Ki for human H3 receptor
[15] = biological target: T1, Histamine H3 receptor; test: Binding affinity to human H3R expressed in HEK293 cells by flow cytometric analysis; format: cell-based
[16] = biological target: T1, Histamine H3 receptor; test: Displacement of [3H]UR-P1294 from human H3R receptor expressed in HEK293 cells by radioligand competition binding assay; format: cell-based
[17] = organism: Homo sapiens; test: Selectivity ratio of Ki for human H1 receptor to Ki for human H3 receptor
[18] = biological target: T1, Histamine H3 receptor; test: Binding affinity in human H3R as assessed as dissociation time constant using confocal microscopy relative to control
[19] = biological target: T1, Histamine H3 receptor; test: Binding affinity to human H3 receptor assessed as labeling efficiency by measuring dual color acquisition at 3 nM by microscopy based TIRF assay

T1 sequence (Q9Y5N1 whole entry): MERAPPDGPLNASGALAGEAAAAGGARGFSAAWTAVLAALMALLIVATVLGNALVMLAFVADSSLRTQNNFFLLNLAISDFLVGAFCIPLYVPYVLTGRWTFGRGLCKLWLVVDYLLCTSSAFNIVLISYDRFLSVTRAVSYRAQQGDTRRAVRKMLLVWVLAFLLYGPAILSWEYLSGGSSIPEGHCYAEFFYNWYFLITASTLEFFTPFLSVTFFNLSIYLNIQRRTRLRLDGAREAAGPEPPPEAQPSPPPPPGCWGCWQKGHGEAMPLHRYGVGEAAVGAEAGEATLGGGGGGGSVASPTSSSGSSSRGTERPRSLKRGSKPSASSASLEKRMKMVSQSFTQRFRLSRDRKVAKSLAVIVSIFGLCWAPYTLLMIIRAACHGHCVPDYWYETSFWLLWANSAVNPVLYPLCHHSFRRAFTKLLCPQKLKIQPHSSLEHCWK

Compound `N=C(N)SCCc1cnc[nH]1` [IMETIT] has a Ki [1] of 12.6 nM and a Ki [2] of 5.01 nM.

`CN(C)c1ccc2c(-c3ccc(C(=O)NCCOCCOCCOCCNC(=O)C4CCN(Cc5ccc(OCCCN6CCCCC6)cc5)CC4)cc3C(=O)[O-])c3ccc(=[N+](C)C)cc-3oc2c1` gave a Kd [1] of 0.158 nM, a TIME [3] of 0.107 h and an Activity [4] of 0.71 min⁻¹ nM⁻¹. It also gave a Ratio Ki [5] greater than 100000, a Ki [6] greater than 100000 nM and an Activity [7] of 0.37 min⁻¹ nM⁻¹. The TIME [8] was 0.008 h, the TIME [9] was 0.0328 h and the Activity [10] was 2.13 min⁻¹. The Ki [11] was greater than 100000 nM, the pKb [12] was 9.04 and the Ki [13] was greater than 100000 nM. It also gave a Ratio Ki [14] greater than 100000, a Kd [15] of 0.195 nM and a Ki [16] of 0.302 nM. For the same compound, the Ratio Ki [17] was greater than 100000, the TIME [18] was 0.0583 h and the Activity [19] was 96.1%.

Work on `CCN1CCN(C(=O)c2ccc(-c3nc4ccccc4s3)s2)CC1` yielded a Ki [1] of 19.5 nM and a Ki [2] of 19.5 nM.

In the case of `NCCOCCOCCOCCNC(=O)C1CCN(Cc2ccc(OCCCN3CCCCC3)cc2)CC1`, the Ki [16] is reported as 0.398 nM.

In the case of `O=C(O)C1CCN(Cc2ccc(OCCCN3CCCCC3)cc2)CC1`, the Ki [16] is reported as 1.58 nM.

Compound `CCOC(=O)C1CCN(Cc2ccc(OCCCN3CCCCC3)cc2)CC1` has a Ki [16] of 0.275 nM.
